{
  "source": "ChEMBL document CHEMBL1667789",
  "about": "“Synthesis of 4H-chromene, coumarin, 12H-chromeno[2,3-d]pyrimidine derivatives and some of their antimicrobial and cytotoxicity activities” (2011)",
  "key": {"[1]": {"tested_on": "Staphylococcus epidermidis", "assay": "Antimicrobial activity against Staphylococcus epidermidis ATCC 12228 at 25 ug/ml by agar diffusion method", "assay_type": "functional", "settings": "for zone of inhibition at 25 µg/mL: read-out: DIZ", "summary_of_the_method": "(§1)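 Agar diffusion on Mueller-Hinton agar. Bacterial strains came from the NODCAR Microbiology laboratory culture collection. Ampicillin was the reference standard.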"}, "Bacillus subtilis": {"tested_on": "Bacillus subtilis", "assay": "Antimicrobial activity against Bacillus subtilis ATCC 6633 at 25 ug/ml by agar diffusion method", "assay_type": "functional", "settings": "for zone of inhibition at 25 µg/mL: read-out: DIZ", "summary_of_the_method": "as §1"}, "[2]": {"tested_on": "Bordetella bronchiseptica", "assay": "Antimicrobial activity against Bordetella bronchiseptica ATCC 4617 at 25 ug/ml by agar diffusion method", "assay_type": "functional", "settings": "for zone of inhibition at 25 µg/mL: read-out: DIZ", "summary_of_the_method": "as §1"}, "Cancer cell lines": {"tested_on": "Cancer cell lines", "assay": "Cytotoxicity against human Lung cancer cells", "assay_type": "functional, cell-based", "summary_of_the_method": "(§2)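 Human tumour lines were MCF-7 (breast adenocarcinoma) and HCT (described as lung carcinoma). Cytotoxicity was read by a cell viability assay, with IC50 derived from it.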"}, "Staphylococcus aureus": {"tested_on": "Staphylococcus aureus", "assay": "Antimicrobial activity against Staphylococcus aureus ATCC 29737 at 25 ug/ml by agar diffusion method", "assay_type": "functional", "settings": "for zone of inhibition at 25 µg/mL: read-out: DIZ", "summary_of_the_method": "as §1"}, "Bacillus pumilus": {"tested_on": "Bacillus pumilus", "assay": "Antimicrobial activity against Bacillus pumilus ATCC 14884 at 25 ug/ml by agar diffusion method", "assay_type": "functional", "settings": "for zone of inhibition at 25 µg/mL: read-out: DIZ", "summary_of_the_method": "as §1"}, "MCF7": {"tested_on": "MCF7", "assay": "Cytotoxicity against human MCF7 cells", "assay_type": "functional, cell-based", "summary_of_the_method": "as §2"}, "Saccharomyces cerevisiae": {"tested_on": "Saccharomyces cerevisiae", "assay": "Antifungal activity against Saccharomyces cerevisiae ATCC 9080 at 25 ug/ml by agar diffusion method", "assay_type": "functional", "settings": "for zone of inhibition at 25 µg/mL: read-out: DIZ", "summary_of_the_method": "(§3)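 Agar diffusion on Sabouraud's agar. Fungal strains came from the NODCAR Microbiology laboratory culture collection. Mycostatine was the reference standard.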"}, "Candida albicans": {"tested_on": "Candida albicans", "assay": "Antifungal activity against Candida albicans ATCC 10231 at 25 ug/ml by agar diffusion method", "assay_type": "functional", "settings": "for zone of inhibition at 25 µg/mL: read-out: DIZ", "summary_of_the_method": "as §3"}, "Escherichia coli": {"tested_on": "Escherichia coli", "assay": "Antimicrobial activity against Escherichia coli ATCC 14169 at 25 ug/ml by agar diffusion method", "assay_type": "functional", "settings": "for zone of inhibition at 25 µg/mL: read-out: DIZ", "summary_of_the_method": "as §1"}},
  "note": "The source made the active and inactive calls. The calls are words filed in the database; no cut-off is given here.",
  "data": [
    {"smiles": "CCOC(=O)C1=C(N)Oc2cc(N(CC)CC)ccc2C1c1ccc(Br)cc1", "note": "(stereo not given)", "values": [
      {"measurement": "diameter of the inhibition zone (DIZ)", "setting": "[1]", "value": "inactive"},
      {"measurement": "diameter of the inhibition zone (DIZ)", "setting": "Bacillus subtilis", "value": "inactive"},
      {"measurement": "diameter of the inhibition zone (DIZ)", "setting": "[2]", "value": "inactive"},
      {"measurement": "Activity", "setting": "Cancer cell lines", "value": "Not toxic"},
      {"measurement": "diameter of the inhibition zone (DIZ)", "setting": "Staphylococcus aureus", "value": "inactive"},
      {"measurement": "diameter of the inhibition zone (DIZ)", "setting": "Bacillus pumilus", "value": "inactive"},
      {"measurement": "Activity", "setting": "MCF7", "value": "Not toxic"},
      {"measurement": "diameter of the inhibition zone (DIZ)", "setting": "Saccharomyces cerevisiae", "value": "inactive"},
      {"measurement": "diameter of the inhibition zone (DIZ)", "setting": "Candida albicans", "value": "inactive"},
      {"measurement": "diameter of the inhibition zone (DIZ)", "setting": "Escherichia coli", "value": "inactive"}
    ]},
    {"smiles": "CCN(CC)c1ccc2c(c1)OC(N)=C(C#N)C2c1ccc(F)cc1", "note": "(stereo not given)", "values": [
      {"measurement": "diameter of the inhibition zone (DIZ)", "setting": "[1]", "value": "inactive"},
      {"measurement": "diameter of the inhibition zone (DIZ)", "setting": "Bacillus subtilis", "value": "inactive"},
      {"measurement": "diameter of the inhibition zone (DIZ)", "setting": "[2]", "value": "inactive"},
      {"measurement": "Activity", "setting": "Cancer cell lines", "value": "Not toxic"},
      {"measurement": "diameter of the inhibition zone (DIZ)", "setting": "Staphylococcus aureus", "value": "inactive"},
      {"measurement": "diameter of the inhibition zone (DIZ)", "setting": "Bacillus pumilus", "value": "inactive"},
      {"measurement": "Activity", "setting": "MCF7", "value": "Not toxic"},
      {"measurement": "diameter of the inhibition zone (DIZ)", "setting": "Saccharomyces cerevisiae", "value": "inactive"},
      {"measurement": "diameter of the inhibition zone (DIZ)", "setting": "Candida albicans", "value": "inactive"},
      {"measurement": "diameter of the inhibition zone (DIZ)", "setting": "Escherichia coli", "value": "inactive"}
    ]},
    {"smiles": "CCN(CC)c1ccc2c(c1)Oc1ncn(N)c(=N)c1C2c1ccc(Br)cc1", "note": "(stereo not given)", "values": [
      {"measurement": "zone of inhibition at 25 µg/mL", "setting": "[1]", "value": 22, "unit": "mm"},
      {"measurement": "zone of inhibition at 25 µg/mL", "setting": "Bacillus subtilis", "value": 15, "unit": "mm"},
      {"measurement": "zone of inhibition at 25 µg/mL", "setting": "[2]", "value": 21, "unit": "mm"},
      {"measurement": "zone of inhibition at 25 µg/mL", "setting": "Staphylococcus aureus", "value": 24, "unit": "mm"},
      {"measurement": "zone of inhibition at 25 µg/mL", "setting": "Bacillus pumilus", "value": 25, "unit": "mm"},
      {"measurement": "zone of inhibition at 25 µg/mL", "setting": "Saccharomyces cerevisiae", "value": 22, "unit": "mm"},
      {"measurement": "zone of inhibition at 25 µg/mL", "setting": "Candida albicans", "value": 15, "unit": "mm"},
      {"measurement": "zone of inhibition at 25 µg/mL", "setting": "Escherichia coli", "value": 16, "unit": "mm"}
    ]},
    {"smiles": "CCN(CC)c1ccc2c(c1)Oc1ncn(N)c(=N)c1C2c1ccc(Cl)cc1", "note": "(stereo not given)", "values": [
      {"measurement": "zone of inhibition at 25 µg/mL", "setting": "[1]", "value": 24, "unit": "mm"},
      {"measurement": "zone of inhibition at 25 µg/mL", "setting": "Bacillus subtilis", "value": 17, "unit": "mm"},
      {"measurement": "zone of inhibition at 25 µg/mL", "setting": "[2]", "value": 22, "unit": "mm"},
      {"measurement": "zone of inhibition at 25 µg/mL", "setting": "Staphylococcus aureus", "value": 26, "unit": "mm"},
      {"measurement": "zone of inhibition at 25 µg/mL", "setting": "Bacillus pumilus", "value": 27, "unit": "mm"},
      {"measurement": "zone of inhibition at 25 µg/mL", "setting": "Saccharomyces cerevisiae", "value": 24, "unit": "mm"},
      {"measurement": "zone of inhibition at 25 µg/mL", "setting": "Candida albicans", "value": 16, "unit": "mm"},
      {"measurement": "zone of inhibition at 25 µg/mL", "setting": "Escherichia coli", "value": 17, "unit": "mm"}
    ]},
    {"smiles": "CCN(CC)c1ccc2c(c1)Oc1ncn(C)c(=N)c1C2c1ccc(Cl)cc1", "note": "(stereo not given)", "values": [
      {"measurement": "zone of inhibition at 25 µg/mL", "setting": "[1]", "value": 25, "unit": "mm"},
      {"measurement": "zone of inhibition at 25 µg/mL", "setting": "Bacillus subtilis", "value": 21, "unit": "mm"},
      {"measurement": "zone of inhibition at 25 µg/mL", "setting": "[2]", "value": 20, "unit": "mm"},
      {"measurement": "zone of inhibition at 25 µg/mL", "setting": "Staphylococcus aureus", "value": 24, "unit": "mm"},
      {"measurement": "zone of inhibition at 25 µg/mL", "setting": "Bacillus pumilus", "value": 25, "unit": "mm"},
      {"measurement": "zone of inhibition at 25 µg/mL", "setting": "Saccharomyces cerevisiae", "value": 20, "unit": "mm"},
      {"measurement": "zone of inhibition at 25 µg/mL", "setting": "Candida albicans", "value": 14, "unit": "mm"},
      {"measurement": "zone of inhibition at 25 µg/mL", "setting": "Escherichia coli", "value": 21, "unit": "mm"}
    ]},
    {"smiles": "CCO/C=N/C1=C(C#N)C(c2ccc(Br)cc2)c2ccc(N(CC)CC)cc2O1", "note": "(stereo not given)", "values": [
      {"measurement": "diameter of the inhibition zone (DIZ)", "setting": "[1]", "value": "inactive"},
      {"measurement": "diameter of the inhibition zone (DIZ)", "setting": "Bacillus subtilis", "value": "inactive"},
      {"measurement": "diameter of the inhibition zone (DIZ)", "setting": "[2]", "value": "inactive"},
      {"measurement": "diameter of the inhibition zone (DIZ)", "setting": "Staphylococcus aureus", "value": "inactive"},
      {"measurement": "diameter of the inhibition zone (DIZ)", "setting": "Bacillus pumilus", "value": "inactive"},
      {"measurement": "diameter of the inhibition zone (DIZ)", "setting": "Saccharomyces cerevisiae", "value": "inactive"},
      {"measurement": "diameter of the inhibition zone (DIZ)", "setting": "Candida albicans", "value": "inactive"},
      {"measurement": "diameter of the inhibition zone (DIZ)", "setting": "Escherichia coli", "value": "inactive"}
    ]},
    {"smiles": "CCN(CC)c1ccc2c(c1)OC(N)=C(C#N)C2c1ccc(Br)cc1", "note": "(stereo not given)", "values": [
      {"measurement": "diameter of the inhibition zone (DIZ)", "setting": "[1]", "value": "inactive"},
      {"measurement": "diameter of the inhibition zone (DIZ)", "setting": "Bacillus subtilis", "value": "inactive"},
      {"measurement": "diameter of the inhibition zone (DIZ)", "setting": "[2]", "value": "inactive"},
      {"measurement": "diameter of the inhibition zone (DIZ)", "setting": "Staphylococcus aureus", "value": "inactive"},
      {"measurement": "diameter of the inhibition zone (DIZ)", "setting": "Bacillus pumilus", "value": "inactive"},
      {"measurement": "diameter of the inhibition zone (DIZ)", "setting": "Saccharomyces cerevisiae", "value": "inactive"},
      {"measurement": "diameter of the inhibition zone (DIZ)", "setting": "Candida albicans", "value": "inactive"},
      {"measurement": "diameter of the inhibition zone (DIZ)", "setting": "Escherichia coli", "value": "inactive"}
    ]}
  ]
}
